Measured values published in ChEMBL document CHEMBL1158464, “Structure-activity relationships and cancer-cell selective toxicity of novel inhibitors of glioma-associated oncogene homologue 1 (Gli1) mediated transcription” (J Med Chem, 2009).
Active and inactive are the calls of the source. The rule behind the calls is not given here.

system: Raji; assay: Cytotoxicity against human Raji cells at 40 uM/well after 68 hrs by alamar blue assay; format: functional, cell-based
Method in brief: (§1)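 Cells plated in appropriate medium 24 h before compound. A 10 mM DMSO stock was diluted in EMEM to 160 µM (4×) and added in triplicate to a final 40 µM. Incubated 68 h at 37 °C, then Alamar Blue for 4 h at 37 °C. Fluorescence read at ex 510/em 590 nm. Viability taken relative to DMSO control wells.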

SMILES	Activity
COc1ccc2cc([C@@H](C)C(=O)NCCc3ccc(O)cc3)ccc2c1	Active
CC(C(=O)NCCc1ccc(O)cc1)c1cccc(C(=O)c2ccccc2)c1 (racemic)	Active
COc1ccc2[nH]cc(CC(=O)NCCc3ccc(O)cc3)c2c1	Active
C[C@H](C(=O)NCCc1ccc(O)cc1)c1cccc(C(O)c2ccccc2)c1 (some centres not stated)	Active
O=C(Cc1cccc(Oc2ccccc2)c1)NCCc1ccc(O)cc1	Active
O=C(Cc1ccc(Oc2ccccc2)cc1)NCCc1ccc(O)cc1	Active
O=C(Cc1ccccc1Oc1ccccc1)NCCc1ccc(O)cc1	Active
C[C@H](C(=O)NCCc1ccc(O)cc1)c1cccc(Cc2ccccc2)c1	Active
CC(C)Cc1ccc(C(C)C(=O)NCCc2ccc(O)cc2)cc1 (configuration not stated)	Active

system: SJRH30; assay: Cytotoxicity against human Rh30 cells at 40 uM/well after 68 hrs by alamar blue assay; format: functional, cell-based; method in brief: as §1

SMILES	Activity
COc1ccc2cc([C@@H](C)C(=O)NCCc3ccc(O)cc3)ccc2c1	Active
CC(C(=O)NCCc1ccc(O)cc1)c1cccc(C(=O)c2ccccc2)c1 (racemic)	Active
COc1ccc2[nH]cc(CC(=O)NCCc3ccc(O)cc3)c2c1	Active
C[C@H](C(=O)NCCc1ccc(O)cc1)c1cccc(C(O)c2ccccc2)c1 (some centres not stated)	Active
O=C(Cc1cccc(Oc2ccccc2)c1)NCCc1ccc(O)cc1	Active
O=C(Cc1ccc(Oc2ccccc2)cc1)NCCc1ccc(O)cc1	Active
O=C(Cc1ccccc1Oc1ccccc1)NCCc1ccc(O)cc1	Active
C[C@H](C(=O)NCCc1ccc(O)cc1)c1cccc(Cc2ccccc2)c1	Active
CC(C)Cc1ccc(C(C)C(=O)NCCc2ccc(O)cc2)cc1 (configuration not stated)	Active

system: MDA-MB-231; assay: Cytotoxicity against human MDA-MB-231 cells at 40 uM/well after 68 hrs by alamar blue assay; format: functional, cell-based; method in brief: as §1

SMILES	Activity
COc1ccc2cc([C@@H](C)C(=O)NCCc3ccc(O)cc3)ccc2c1	Active
CC(C(=O)NCCc1ccc(O)cc1)c1cccc(C(=O)c2ccccc2)c1 (racemic)	Active
COc1ccc2[nH]cc(CC(=O)NCCc3ccc(O)cc3)c2c1	Active
C[C@H](C(=O)NCCc1ccc(O)cc1)c1cccc(C(O)c2ccccc2)c1 (some centres not stated)	Active
O=C(Cc1cccc(Oc2ccccc2)c1)NCCc1ccc(O)cc1	Active
O=C(Cc1ccc(Oc2ccccc2)cc1)NCCc1ccc(O)cc1	Active
O=C(Cc1ccccc1Oc1ccccc1)NCCc1ccc(O)cc1	Active
C[C@H](C(=O)NCCc1ccc(O)cc1)c1cccc(Cc2ccccc2)c1	Active
CC(C)Cc1ccc(C(C)C(=O)NCCc2ccc(O)cc2)cc1 (configuration not stated)	Active

system: BJ; assay: Cytotoxicity against human TERT-immortalized human BJ cells at 40 uM/well after 68 hrs by alamar blue assay; format: cell-based; method in brief: as §1

SMILES	Activity
COc1ccc2cc([C@@H](C)C(=O)NCCc3ccc(O)cc3)ccc2c1	Non-toxic
CC(C(=O)NCCc1ccc(O)cc1)c1cccc(C(=O)c2ccccc2)c1 (racemic)	Non-toxic
COc1ccc2[nH]cc(CC(=O)NCCc3ccc(O)cc3)c2c1	Non-toxic
C[C@H](C(=O)NCCc1ccc(O)cc1)c1cccc(C(O)c2ccccc2)c1 (some centres not stated)	Non-toxic
O=C(Cc1cccc(Oc2ccccc2)c1)NCCc1ccc(O)cc1	Non-toxic
O=C(Cc1ccc(Oc2ccccc2)cc1)NCCc1ccc(O)cc1	Non-toxic
O=C(Cc1ccccc1Oc1ccccc1)NCCc1ccc(O)cc1	Non-toxic
C[C@H](C(=O)NCCc1ccc(O)cc1)c1cccc(Cc2ccccc2)c1	Non-toxic
CC(C)Cc1ccc(C(C)C(=O)NCCc2ccc(O)cc2)cc1 (configuration not stated)	Non-toxic

system: HepG2; assay: Cytotoxicity against human HepG2 cells at 40 uM/well after 68 hrs by alamar blue assay; format: functional, cell-based; method in brief: as §1

SMILES	Activity
COc1ccc2cc([C@@H](C)C(=O)NCCc3ccc(O)cc3)ccc2c1	inactive
CC(C(=O)NCCc1ccc(O)cc1)c1cccc(C(=O)c2ccccc2)c1 (racemic)	inactive
COc1ccc2[nH]cc(CC(=O)NCCc3ccc(O)cc3)c2c1	inactive
C[C@H](C(=O)NCCc1ccc(O)cc1)c1cccc(C(O)c2ccccc2)c1 (some centres not stated)	inactive
O=C(Cc1cccc(Oc2ccccc2)c1)NCCc1ccc(O)cc1	inactive
O=C(Cc1ccc(Oc2ccccc2)cc1)NCCc1ccc(O)cc1	inactive
O=C(Cc1ccccc1Oc1ccccc1)NCCc1ccc(O)cc1	inactive
C[C@H](C(=O)NCCc1ccc(O)cc1)c1cccc(Cc2ccccc2)c1	inactive
CC(C)Cc1ccc(C(C)C(=O)NCCc2ccc(O)cc2)cc1 (configuration not stated)	inactive

system: LN-229; assay: Cytotoxicity against human LN229 cells at 40 uM/well after 68 hrs by alamar blue assay; format: functional, cell-based; method in brief: as §1

SMILES	Activity
COc1ccc2cc([C@@H](C)C(=O)NCCc3ccc(O)cc3)ccc2c1	inactive
CC(C(=O)NCCc1ccc(O)cc1)c1cccc(C(=O)c2ccccc2)c1 (racemic)	inactive
COc1ccc2[nH]cc(CC(=O)NCCc3ccc(O)cc3)c2c1	inactive
C[C@H](C(=O)NCCc1ccc(O)cc1)c1cccc(C(O)c2ccccc2)c1 (some centres not stated)	inactive
O=C(Cc1cccc(Oc2ccccc2)c1)NCCc1ccc(O)cc1	inactive
O=C(Cc1ccc(Oc2ccccc2)cc1)NCCc1ccc(O)cc1	inactive
O=C(Cc1ccccc1Oc1ccccc1)NCCc1ccc(O)cc1	inactive
C[C@H](C(=O)NCCc1ccc(O)cc1)c1cccc(Cc2ccccc2)c1	inactive
CC(C)Cc1ccc(C(C)C(=O)NCCc2ccc(O)cc2)cc1 (configuration not stated)	inactive

system: DU-145; assay: Cytotoxicity against human DU145 cells at 40 uM/well after 68 hrs by alamar blue assay; format: functional, cell-based; method in brief: as §1

SMILES	Activity
COc1ccc2cc([C@@H](C)C(=O)NCCc3ccc(O)cc3)ccc2c1	Active
CC(C(=O)NCCc1ccc(O)cc1)c1cccc(C(=O)c2ccccc2)c1 (racemic)	Active
COc1ccc2[nH]cc(CC(=O)NCCc3ccc(O)cc3)c2c1	Active
C[C@H](C(=O)NCCc1ccc(O)cc1)c1cccc(C(O)c2ccccc2)c1 (some centres not stated)	Active
O=C(Cc1cccc(Oc2ccccc2)c1)NCCc1ccc(O)cc1	Active
O=C(Cc1ccc(Oc2ccccc2)cc1)NCCc1ccc(O)cc1	Active
O=C(Cc1ccccc1Oc1ccccc1)NCCc1ccc(O)cc1	Active
C[C@H](C(=O)NCCc1ccc(O)cc1)c1cccc(Cc2ccccc2)c1	Active
CC(C)Cc1ccc(C(C)C(=O)NCCc2ccc(O)cc2)cc1 (configuration not stated)	Active

system: Daoy; assay: Cytotoxicity against human DaOY cells at 40 uM/well after 68 hrs by alamar blue assay; format: functional, cell-based; method in brief: as §1

SMILES	Activity
COc1ccc2cc([C@@H](C)C(=O)NCCc3ccc(O)cc3)ccc2c1	Active
CC(C(=O)NCCc1ccc(O)cc1)c1cccc(C(=O)c2ccccc2)c1 (racemic)	Active
COc1ccc2[nH]cc(CC(=O)NCCc3ccc(O)cc3)c2c1	Active
C[C@H](C(=O)NCCc1ccc(O)cc1)c1cccc(C(O)c2ccccc2)c1 (some centres not stated)	Active
O=C(Cc1cccc(Oc2ccccc2)c1)NCCc1ccc(O)cc1	Active
O=C(Cc1ccc(Oc2ccccc2)cc1)NCCc1ccc(O)cc1	Active
O=C(Cc1ccccc1Oc1ccccc1)NCCc1ccc(O)cc1	Active
C[C@H](C(=O)NCCc1ccc(O)cc1)c1cccc(Cc2ccccc2)c1	Active
CC(C)Cc1ccc(C(C)C(=O)NCCc2ccc(O)cc2)cc1 (configuration not stated)	Active
